Shown are actives, neighbours in structure and some others; about 4.6% of the full set was active somewhere.
PfM18AAP inh-1: blocks P. falciparum M18 aspartyl aminopeptidase; recombinant PfM18AAP, H-Glu-NHMec fluorogenic cleavage; inhibition, % at 7.35 µM; 290,000 tested, 1.2% active;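 active = inhibition above the campaign mean inhibition over all tested compounds plus 3 SD, cut at about 28% in these data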;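 note: 0% = plate median of test compound wells and 100% = 2 mM ZnCl2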
FAS-TE inh: inhibitors of human fatty acid synthase thioesterase domain | AID 602261 | recombinant FAS-TE, OMFH fluorogenic substrate, fluorescence endpoint | inhibition, % at 15 µM | 360,000 tested, 0.67% active;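 active = compounds whose normalised, plate-corrected inhibition of enzyme fluorescence in the single-dose primary screen is 50% or more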;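 note: 0% = DMSO with enzyme and 100% = substrate without enzyme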
Target sequence (P49327 whole entry, looked up, the tested form may be a part): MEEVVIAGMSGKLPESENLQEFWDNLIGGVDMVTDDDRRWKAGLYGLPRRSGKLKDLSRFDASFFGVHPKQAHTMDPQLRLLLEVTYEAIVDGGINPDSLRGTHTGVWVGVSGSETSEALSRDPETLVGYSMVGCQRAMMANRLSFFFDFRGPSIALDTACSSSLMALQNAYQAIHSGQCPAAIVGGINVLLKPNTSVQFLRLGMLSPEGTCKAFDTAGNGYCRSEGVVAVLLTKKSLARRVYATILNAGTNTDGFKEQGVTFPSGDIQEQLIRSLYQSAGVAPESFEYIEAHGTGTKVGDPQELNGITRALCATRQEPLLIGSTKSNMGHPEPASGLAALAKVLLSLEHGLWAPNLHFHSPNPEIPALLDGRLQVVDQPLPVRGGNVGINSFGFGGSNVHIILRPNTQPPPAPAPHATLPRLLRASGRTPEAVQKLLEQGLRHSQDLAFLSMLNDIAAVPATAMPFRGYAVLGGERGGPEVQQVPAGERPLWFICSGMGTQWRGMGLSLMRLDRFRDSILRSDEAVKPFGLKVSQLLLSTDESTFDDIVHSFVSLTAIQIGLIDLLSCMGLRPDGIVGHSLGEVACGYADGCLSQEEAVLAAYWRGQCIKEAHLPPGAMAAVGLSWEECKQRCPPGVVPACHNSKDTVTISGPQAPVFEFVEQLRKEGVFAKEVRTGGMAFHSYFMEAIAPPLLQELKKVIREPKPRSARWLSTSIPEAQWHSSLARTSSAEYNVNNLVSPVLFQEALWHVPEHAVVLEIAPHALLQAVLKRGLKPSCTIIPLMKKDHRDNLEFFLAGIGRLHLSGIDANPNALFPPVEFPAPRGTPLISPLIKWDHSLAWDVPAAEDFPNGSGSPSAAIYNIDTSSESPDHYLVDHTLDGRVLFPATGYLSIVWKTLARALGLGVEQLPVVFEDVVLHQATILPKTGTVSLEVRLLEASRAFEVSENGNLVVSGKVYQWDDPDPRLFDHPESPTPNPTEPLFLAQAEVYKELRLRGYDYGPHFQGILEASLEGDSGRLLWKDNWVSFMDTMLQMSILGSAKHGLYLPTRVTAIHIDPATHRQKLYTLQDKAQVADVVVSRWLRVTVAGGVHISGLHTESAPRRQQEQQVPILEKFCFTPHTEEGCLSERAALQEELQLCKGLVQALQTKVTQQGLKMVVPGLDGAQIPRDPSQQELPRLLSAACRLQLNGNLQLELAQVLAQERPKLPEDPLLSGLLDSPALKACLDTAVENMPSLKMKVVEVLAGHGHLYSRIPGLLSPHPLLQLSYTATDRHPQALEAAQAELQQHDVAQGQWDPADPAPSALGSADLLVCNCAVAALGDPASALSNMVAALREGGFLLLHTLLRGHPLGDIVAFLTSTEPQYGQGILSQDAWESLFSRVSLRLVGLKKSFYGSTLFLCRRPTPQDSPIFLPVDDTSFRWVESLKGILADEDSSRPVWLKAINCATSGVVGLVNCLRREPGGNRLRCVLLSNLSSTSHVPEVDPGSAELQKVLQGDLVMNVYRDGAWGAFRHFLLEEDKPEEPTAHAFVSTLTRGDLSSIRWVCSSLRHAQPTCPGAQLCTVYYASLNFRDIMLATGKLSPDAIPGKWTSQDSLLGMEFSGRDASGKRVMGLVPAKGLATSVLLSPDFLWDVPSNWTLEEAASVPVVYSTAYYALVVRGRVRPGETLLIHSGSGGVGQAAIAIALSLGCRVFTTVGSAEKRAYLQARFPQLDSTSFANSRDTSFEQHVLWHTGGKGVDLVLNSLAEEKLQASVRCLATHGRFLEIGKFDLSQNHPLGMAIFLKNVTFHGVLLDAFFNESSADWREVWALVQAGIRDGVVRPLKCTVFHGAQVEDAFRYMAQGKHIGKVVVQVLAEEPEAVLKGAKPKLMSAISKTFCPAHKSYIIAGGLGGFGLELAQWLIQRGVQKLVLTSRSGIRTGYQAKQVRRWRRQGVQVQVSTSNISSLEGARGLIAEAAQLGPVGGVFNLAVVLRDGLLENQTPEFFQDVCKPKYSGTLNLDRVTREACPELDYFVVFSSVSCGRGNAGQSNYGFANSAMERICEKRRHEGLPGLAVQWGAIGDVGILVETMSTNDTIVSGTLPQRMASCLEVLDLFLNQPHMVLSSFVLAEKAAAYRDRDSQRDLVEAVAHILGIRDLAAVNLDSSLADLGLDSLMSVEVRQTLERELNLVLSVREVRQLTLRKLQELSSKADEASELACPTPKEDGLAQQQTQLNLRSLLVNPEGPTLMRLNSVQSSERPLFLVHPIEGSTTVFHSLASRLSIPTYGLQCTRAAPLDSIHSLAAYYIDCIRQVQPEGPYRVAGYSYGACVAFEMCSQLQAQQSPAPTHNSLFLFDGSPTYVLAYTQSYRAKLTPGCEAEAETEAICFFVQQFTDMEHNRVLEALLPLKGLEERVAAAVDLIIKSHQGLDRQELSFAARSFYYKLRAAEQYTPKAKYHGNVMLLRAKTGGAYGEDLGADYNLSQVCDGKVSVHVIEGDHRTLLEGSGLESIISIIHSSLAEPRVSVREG
Rtt109 Vps75: inhibitors of Candida albicans Rtt109/Vps75 histone acetyltransferase; Q5AAJ8; purified Rtt109/Vps75, ThioGlo CoA-SH fluorescence, 4 h; inhibition, % at 34.9 µM; 330,000 tested, 0.16% active; AID 540336;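 active = inhibition of at least 50% in every replicate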
UCH37 DUB inh: human UCH37 deubiquitinating enzyme inhibition; Q9Y5K5; purified proteasome/UCH37, Ub-AMC cleavage fluorescence; 330,000 tested, 0.33% active; inhibition, % (test concentration not listed);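 active = mean inhibition over replicate wells above about 20%, limit read from the data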;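 note: 0% = compound-free wells with enzyme and 100% = wells lacking proteasome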
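Material: Human UCH37 enzyme supplied as purified proteasome complex | Schedule: 30 min preincubation with enzyme, 25 min cleavage at room temperature | Detection: AMC fluorescence 355/460 nm | Measure: % inhibition of Ub-AMC cleavage fluorescence | Controls: Wells without proteasome as full block, compound-free enzyme plus substrate as uninhibited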
HDAC3 inhib: human HDAC3 inhibition; inhibition, % at 8.3 µM; recombinant HDAC3, fluorogenic peptide/trypsin coupled, fluorescence; 320,000 tested, 0.15% active; in the data active = inhibition above about 26%, passing the limit was not always enough
ALR inh: blocks human ALR sulfhydryl oxidase activity; purified ALR, DTT oxidation, H2O2 HRP-luminol luminescence; AID 485317; P55789; 290,000 tested, 3.8% active; inhibition, % (no concentration beside the values);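 active = mean replicate inhibition above about 79%, with every replicate also reaching it, limit read from the data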
PfM18AAP inh-2: PfM18AAP inhibition, confirmation | shares compounds with PfM18AAP inh-1 | recombinant PfM18AAP, H-Glu-NHMec fluorogenic cleavage | inhibition, % at 7.35 µM | 2,400 tested, 28% active;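 active = mean inhibition over replicate wells above the hit cutoff set for the earlier primary screen, cut at about 29% in these data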;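 note: 0% = median of test compound wells and 100% = 2 mM ZnCl2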
CTSL1 confirm: counter-screen for PFM18AAP inhibitors: confirmation of human cathepsin L inhibitors | shares compounds with PfM18AAP inh-1 | 2,400 tested, under 10 active | inhibition, % at 5.96 µM | purified cathepsin L1, Z-Leu-Arg-MCA fluorescence;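 active = average inhibition across replicates above the hit cutoff set in the earlier primary screen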;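 note: 0% = median of test compound wells and 100% = Z-Phe-Ala-diazomethylketone 1 µM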
The depositor's hits bear a star; ? = inconclusive; . = not tested or not shown.

SMILES	PfM18AAP inh-1	FAS-TE inh	Rtt109 Vps75	UCH37 DUB inh	HDAC3 inhib	ALR inh	PfM18AAP inh-2	CTSL1 confirm
Cc1ccc2sc(NNC(=O)C3COc4ccccc4O3)nc2c1C (stereo unspecified)	40.6*	-36.8	4.2	7.4	-2.3	47.1	2.6	2.8
Cn1c2ccccc2c2nnc(SCc3nnc(-c4ccccc4)o3)nc21	-4.2	.	.	4.1	?	2.4	.	.
O=S(=O)(NN=C1CCCc2ccccc21)c1ccccc1	.	.	.	1.4	.	.	.	.
CNCc1ccccc1Sc1ccc(O)c(O)c1	50.8*	-6.8	13.2	1.5	2.3	98.7*	69.7*	-5.0
COc1cccc(C=NNC(=O)c2cnccn2)c1O	.	.	.	7.0	.	.	.	.

Bioassay records from PubChem BioAssay.
